Target: Bcl-xL (Homo sapiens, UniProt Q07817)
Assay type: binding
Settings: global SORTCERY ranks re-indexed from 1 to 19 for the 19 chosen sequences
In short: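 Incubated with Myc-tagged Bcl-xL in 50 mM Tris, 100 mM NaCl, pH 8.0, 1 mg/ml BSA for 2 h at room temperature. Stained with anti-HA/anti-Myc, then APC/PE secondaries, at 4 °C. Sorted into 12 gates and deep-sequenced (Phred >0.95). Global ranking optimised by Monte Carlo, with bootstrap uncertainty.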

Sequence of Bcl-xL (Q07817 whole entry): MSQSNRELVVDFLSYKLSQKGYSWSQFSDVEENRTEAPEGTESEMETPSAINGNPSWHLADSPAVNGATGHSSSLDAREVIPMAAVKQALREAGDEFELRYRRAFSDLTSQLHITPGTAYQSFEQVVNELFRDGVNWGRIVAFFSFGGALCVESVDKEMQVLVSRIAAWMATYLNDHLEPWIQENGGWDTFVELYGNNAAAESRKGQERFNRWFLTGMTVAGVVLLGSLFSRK

Sequence | reindexed ranking
AAQELRRYGDEY | 8
AGAQLHRFADDY | 12
FGAQLGRVASDF | 14
FGAQLNRIAEDF | 6
IGAQFGRFADDF | 5
IGAQLRRMADDV | 7
VAQELRRIGDEV | 9
VAQELRRYGDEY | 4
VGAQFHRFANDF | 17
VGAQLRRIADDV | 1
YAQEIGRNGDEF | 16
YAQELQRYGDET | 13
YGAQLDRYAQDF | 10
